Assay results taken from ChEMBL document CHEMBL5625188, “Exploring diverse reactive warheads for the design of SARS-CoV-2 main protease inhibitors” (Eur J Med Chem, 2023).

Key:
[1] = Cytotoxicity against African green monkey Vero cells incubated for 5 days by neutral red uptake assay; assay type: toxicity, cell-based; conditions: chlorocebus sabaeus, time 5 day; for CC50: vero, 120 h; for CC50 at 120 h: Vero cells
Outline: (§1)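 Vero E6 cells were kept in DMEM with 5% heat-inactivated FBS at 37 °C, 5% CO2, and seeded at 80,000 cells/mL. Neutral red uptake used 40 μg/mL dye for 2–4 h, read at 540 nm. CC50 came from a variable-slope dose-response fit.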

[2] = molecular target: T1, Replicase polyprotein 1ab (Severe acute respiratory syndrome coronavirus 2, UniProt P0DTD1); assay: Inhibition of MPro of SARS CoV-2 BetaCoV/Wuhan/WIV04/2019 preincubated for 30 mins followed by substrate addition measured for 1 hr by FRET assay
[3] = Cytotoxicity against human Calu-3 cells infected with SARS CoV-2 USA-WA1/2020 clinical isolate assessed as reduction in cell viability incubated for 48 hrs by imaging analysis; assay type: toxicity, cell-based
[4] = Cytotoxicity against African green monkey Vero cells; assay type: toxicity, cell-based; conditions: chlorocebus sabaeus; outline: as §1
[5] = molecular target: T1, Replicase polyprotein 1ab; assay: Inhibition of SARS-CoV-2 MPro
Outline: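 FRET substrate was added to 10 μM final. Fluorescence (ex 360, em 460 nm) was followed 1 h at 30 °C. Initial velocities came from linear regression of the first 15 min, giving % inhibition and IC50.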

SARS-CoV-2 = assay: Antiviral activity against SARS CoV-2 USA-WA1/2020 clinical isolate infected in human Calu-3 cells assessed as reduction in viral infection incubated for 48 hrs by imaging analysis; assay type: functional, organism-based; conditions: Severe acute respiratory syndrome coronavirus 2, USA-WA1/2020, Calu-3, 48 h
[6] = molecular target: T1, Replicase polyprotein 1ab; assay: Inhibition of MPro of SARS CoV-2 BetaCoV/Wuhan/WIV04/2019 incubated for 2 hrs in presence of substrate by FRET assay

Row | Compound | IC50 [2] [µM] | further results
1 | C=CS(=O)(=O)N(c1ccc(-c2ccccc2)cc1)[C@@H](C(=O)N[C@@H](C)c1ccccc1)c1cccnc1 | 0.31 | CC50 [1]: 18.4 µM
2 | COc1ccc(/C=C(\C#N)C(=O)N(c2ccc(-c3ccccc3)cc2)[C@@H](C(=O)N[C@@H](C)c2ccccc2)c2cccnc2)cc1 |  | CC50 at 48 h [3]: > 100 µM; CC50 [1]: > 100 µM
3 | C#CC(=O)N(c1ccc(-c2ccccc2)cc1)[C@@H](C(=O)N[C@@H](C)c1ccccc1)c1cccnc1 |  | CC50 at 120 h [1]: 2.06 µM
4 | C#CCN(c1ccc(-c2ccccc2)cc1)C(C(=O)N[C@@H](C)c1ccccc1)c1cccnc1 (stereo partly drawn) | > 20 | 
5 | CCC#CC(=O)N(c1ccc(-c2ccccc2)cc1)C(C(=O)N[C@@H](C)c1ccccc1)c1cccnc1 (stereo partly drawn) | 1.65 | CC50 at 120 h [1]: 38.6 µM
6 | C=C(NC(C)=O)C(=O)N(c1ccc(-c2ccccc2)cc1)C(C(=O)N[C@@H](C)c1ccccc1)c1cccnc1 (stereo partly drawn) | > 20 | 
7 | C[C@H](NC(=O)C(c1cccnc1)N(C(=O)C1(C#N)CCN(C(=O)OC(C)(C)C)CC1)c1ccc(-c2ccccc2)cc1)c1ccccc1 (stereo partly drawn) | > 20 | 
8 | C[C@H](NC(=O)C(c1cccnc1)N(C(=O)/C=C/Br)c1ccc(-c2ccccc2)cc1)c1ccccc1 (stereo partly drawn) | > 20 | 
9 | C=C(C(=O)N(c1ccc(-c2ccccc2)cc1)C(C(=O)N[C@@H](C)c1ccccc1)c1cccnc1)c1ccccc1 (stereo partly drawn) | > 20 | 
10 | C[C@H](NC(=O)[C@H](c1cccnc1)N(C(=O)C#CCCl)c1ccc(-c2ccccc2)cc1)c1ccccc1 |  | CC50 [1]: 2.2 µM
11 | C[C@H](NC(=O)[C@H](c1cccnc1)N(C(=O)C#CCC#N)c1ccc(-c2ccccc2)cc1)c1ccccc1 | > 20 | 
12 | C[C@H](NC(=O)C(c1cccnc1)N(C(=O)/C(C#N)=C/C1CC1)c1ccc(-c2ccccc2)cc1)c1ccccc1 (stereo partly drawn) | > 20 | 
13 | C[C@H](NC(=O)C(c1cccnc1)N(C(=O)C(C#N)=C1CCCCC1)c1ccc(-c2ccccc2)cc1)c1ccccc1 (stereo partly drawn) | > 20 | 
14 | C/C=C(\C)C(=O)N(c1ccc(-c2ccccc2)cc1)C(C(=O)N[C@@H](C)c1ccccc1)c1cccnc1 (stereo partly drawn) | > 20 | 
15 | C#CCC(=O)N(c1ccc(-c2ccccc2)cc1)C(C(=O)N[C@@H](C)c1ccccc1)c1cccnc1 (stereo partly drawn) | 4.63 | 
16 | COC(=O)/C=C/C(=O)N(c1ccc(-c2ccccc2)cc1)C(C(=O)N[C@@H](C)c1ccccc1)c1cccnc1 (stereo partly drawn) | 3.97 | CC50 at 120 h [1]: 8.9 µM
17 | C=C(Br)C(=O)N(c1ccc(-c2ccccc2)cc1)C(C(=O)N[C@@H](C)c1ccccc1)c1cccnc1 (stereo partly drawn) | 4.26 | CC50 at 120 h [1]: < 3.9 µM
18 | C=C(C)C(=O)N(c1ccc(-c2ccccc2)cc1)C(C(=O)N[C@@H](C)c1ccccc1)c1cccnc1 (stereo partly drawn) | > 20 | 
19 | C=C(Cl)C(=O)N(c1ccc(-c2ccccc2)cc1)C(C(=O)N[C@@H](C)c1ccccc1)c1cccnc1 (stereo partly drawn) |  | CC50 [4]: < 10 µM
20 | C[C@H](NC(=O)C(c1cccnc1)N(C(=O)C#CC(C)(C)O)c1ccc(-c2ccccc2)cc1)c1ccccc1 (stereo partly drawn) | 1.28 | CC50 at 120 h [1]: 19.1 µM
21 | C[C@H](NC(=O)C(c1cccnc1)N(C(=O)C1=CC(=O)CC1)c1ccc(-c2ccccc2)cc1)c1ccccc1 (stereo partly drawn) | > 20 | 
22 | C[C@H](NC(=O)C(c1cccnc1)N(C(=O)C#CC1CC1)c1ccc(-c2ccccc2)cc1)c1ccccc1 (stereo partly drawn) | 0.85 | CC50 [1]: 102 µM
23 | CC(C)C#CC(=O)N(c1ccc(-c2ccccc2)cc1)C(C(=O)N[C@@H](C)c1ccccc1)c1cccnc1 (stereo partly drawn) | 4.19 | 
24 | CCC(=O)C(=O)N(c1ccc(-c2ccccc2)cc1)C(C(=O)N[C@@H](C)c1ccccc1)c1cccnc1 (stereo partly drawn) | 3.81 | 

Row | Compound | IC50 [2] [µM] | further results
25 | CC(C)=CC(=O)N(c1ccc(-c2ccccc2)cc1)C(C(=O)N[C@@H](C)c1ccccc1)c1cccnc1 (stereo partly drawn) | > 20 | 
26 | C=CC(=O)N(c1ccc(-c2ccccc2)cc1)C(C(=O)N[C@@H](C)c1ccccc1)c1cccnc1 (stereo partly drawn) |  | IC50 [5]: > 20 µM
27 | C[C@H](NC(=O)[C@@H](c1cccnc1)N(C(=O)C#CCC#N)c1ccc(-c2ccccc2)cc1)c1ccccc1 | 0.5 | CC50 at 48 h [3]: > 100 µM; EC50 (SARS-CoV-2): 2.92 µM; Ki [6]: 0.345 µM; CC50 at 120 h [1]: > 100 µM
28 | CC#CC(=O)N(c1ccc(-c2ccccc2)cc1)C(C(=O)N[C@@H](C)c1ccccc1)c1cccnc1 (stereo partly drawn) |  | CC50 at 120 h [1]: 18 µM
29 | C[C@H](NC(=O)C(c1cccnc1)N(C(=O)/C=C/c1ccco1)c1ccc(-c2ccccc2)cc1)c1ccccc1 (stereo partly drawn) | 15.4 | 
30 | C[C@H](NC(=O)C(c1cccnc1)N(C(=O)/C=C\I)c1ccc(-c2ccccc2)cc1)c1ccccc1 (stereo partly drawn) | > 20 | 
31 | C#CC(=O)N(c1ccc(-c2ccccc2)cc1)[C@H](C(=O)N[C@@H](C)c1ccccc1)c1cccnc1 |  | CC50 at 120 h [1]: 2.8 µM
32 | C=CS(=O)(=O)N(c1ccc(-c2ccccc2)cc1)[C@H](C(=O)N[C@@H](C)c1ccccc1)c1cccnc1 | 6.49 | 
33 | CC(=O)/C=C/C(=O)N(c1ccc(-c2ccccc2)cc1)C(C(=O)N[C@@H](C)c1ccccc1)c1cccnc1 (stereo partly drawn) | 17 | 
34 | C=C(F)C(=O)N(c1ccc(-c2ccccc2)cc1)C(C(=O)N[C@@H](C)c1ccccc1)c1cccnc1 (stereo partly drawn) | > 20 | 
35 | C[C@H](NC(=O)C(c1cccnc1)N(C(=O)C#CC(C)(C)F)c1ccc(-c2ccccc2)cc1)c1ccccc1 (stereo partly drawn) | > 20 | 
36 | C[C@H](NC(=O)C(c1cccnc1)N(C(=O)/C=C/C(=O)O)c1ccc(-c2ccccc2)cc1)c1ccccc1 (stereo partly drawn) | 12.4 | CC50 at 120 h [1]: > 250 µM
37 | C[C@H](NC(=O)C(c1cccnc1)N(C(=O)C1(C#N)CC1)c1ccc(-c2ccccc2)cc1)c1ccccc1 (stereo partly drawn) | > 20 | 
38 | C[C@H](NC(=O)C(c1cccnc1)N(C(=O)C(=O)N1CCN(C)CC1)c1ccc(-c2ccccc2)cc1)c1ccccc1 (stereo partly drawn) | > 20 | 
39 | C=C(C(=O)N(c1ccc(-c2ccccc2)cc1)C(C(=O)N[C@@H](C)c1ccccc1)c1cccnc1)C(F)(F)F (stereo partly drawn) | 4.36 | CC50 at 120 h [1]: < 3.9 µM
40 | C[C@H](NC(=O)C(c1cccnc1)N(C(=O)C1=CCCCC1)c1ccc(-c2ccccc2)cc1)c1ccccc1 (stereo partly drawn) | > 20 | 
41 | C[C@H](NC(=O)[C@@H](c1cccnc1)N(C(=O)C#CCCl)c1ccc(-c2ccccc2)cc1)c1ccccc1 |  | CC50 [1]: 2 µM
42 | C#CCCC(=O)N(c1ccc(-c2ccccc2)cc1)C(C(=O)N[C@@H](C)c1ccccc1)c1cccnc1 (stereo partly drawn) | > 20 | 
43 | C[C@H](NC(=O)C(c1cccnc1)N(C(=O)C(F)(F)S(=O)(=O)F)c1ccc(-c2ccccc2)cc1)c1ccccc1 (stereo partly drawn) | > 20 | 
44 | CC(C)/C=C(\C#N)C(=O)N(c1ccc(-c2ccccc2)cc1)C(C(=O)N[C@@H](C)c1ccccc1)c1cccnc1 (stereo partly drawn) | > 20 | 
45 | C[C@H](NC(=O)C(c1cccnc1)N(C(=O)C1(C#N)CCOCC1)c1ccc(-c2ccccc2)cc1)c1ccccc1 (stereo partly drawn) | > 20 | 
46 | CO/C=C/C(=O)N(c1ccc(-c2ccccc2)cc1)C(C(=O)N[C@@H](C)c1ccccc1)c1cccnc1 (stereo partly drawn) | > 20 | 
47 | C[C@H](NC(=O)C(c1cccnc1)N(C(=O)/C=C/Cl)c1ccc(-c2ccccc2)cc1)c1ccccc1 (stereo partly drawn) | > 20 | 
48 | CCC(CC)COC(=O)[C@H](C)N[P@](=O)(OC[C@H]1O[C@@](C#N)(c2ccc3c(N)ncnn23)[C@H](O)[C@@H]1O)Oc1ccccc1 [REMDESIVIR] |  | CC50 at 48 h [3]: > 10 µM; EC50 (SARS-CoV-2): 0.17 µM; CC50 at 120 h [1]: > 10 µM
